# In article PMC4408243 (Biochimica et biophysica acta, 2015):
# Substitutions are numbered along the chain they refer to. Several values for one entry are separate records, joined by “and”; a condition that tells them apart may be missing. Equal entries are not always repeated. Marks after values point to notes of the source that are not given here.
# How the values were obtained:
# rat FABP1 [1] = target: T1, rat FABP1 (Rattus norvegicus, UniProt P02692); assay: NBD-cholesterol fluorescence binding assay
# T1 sequence (P02692 1-127): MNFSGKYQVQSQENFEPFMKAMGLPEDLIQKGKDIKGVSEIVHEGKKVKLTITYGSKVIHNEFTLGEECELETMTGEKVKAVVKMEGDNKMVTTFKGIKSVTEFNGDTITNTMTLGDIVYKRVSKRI
# Outline: (§1)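 Recombinant FABP1 was titrated into NBD-cholesterol held at 20 nM, below its critical micellar concentration; human proteins ran 0–3.6 μM. Excitation was 490 nm and emission spectra were taken at 515–600 nm, 24°C. Emission maxima came from spectral analysis. Kd and Bmax were obtained by fitting the binding curve to a hyperbola. Data are mean ± SE, n = 3–5.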
# human WT FABP1 T94T = target: T2, human WT FABP1 T94T (Homo sapiens, UniProt P07148); assay: NBD-cholesterol fluorescence binding assay
# T2 sequence (P07148 1-127): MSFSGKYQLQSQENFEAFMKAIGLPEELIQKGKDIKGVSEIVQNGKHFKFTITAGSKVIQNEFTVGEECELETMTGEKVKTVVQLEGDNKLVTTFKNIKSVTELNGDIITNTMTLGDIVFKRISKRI
# Outline: as §1
# human FABP1 T94A variant = target: T3, human FABP1 T94A variant (Homo sapiens, UniProt P07148, T94A); assay: NBD-cholesterol fluorescence binding assay
# T3 sequence (P07148 1-127 T94A): T2 sequence (P07148 1-127) with T94A
# Outline: as §1
# rat FABP1 [2] = target: T1, rat FABP1; assay: Isothermal titration calorimetry; type: binding
# human WT FABP1 = target: T4, human WT FABP1 (Homo sapiens, UniProt P07148); assay: Isothermal titration calorimetry; type: binding
# T4 sequence (P07148 1-127): T2 sequence (P07148 1-127)
# human T94A variant FABP1 = target: T5, human T94A variant FABP1 (Homo sapiens, UniProt P07148, T94A); assay: Isothermal titration calorimetry; type: binding
# T5 sequence (P07148 1-127 T94A): T2 sequence (P07148 1-127) with T94A
# [3] = aqueous; cited from earlier work
# [4] = NBD-cholesterol 20nM bound to protein, excitation 490 nm, 24°C
# [5] = NBD-cholesterol 20nM, FABP1 0–3.6 μM, hyperbola fit
# [6] = NBD-cholesterol 20nM, FABP1 0–3.6 μM, hyperbola fit, 24°C
compound,measurement,setting,value
"C[C@H](CNc1ccc([N+](=O)[O-])c2nonc12)[C@H]1CC[C@H]2[C@@H]3CC=C4C[C@@H](O)CC[C@]4(C)[C@H]3CC[C@]12C [NBD-cholesterol, 22-(N-(7-nitrobenz-2-oxa-1,3-diazol-4-yl)-amino)-23, 24-bisnor-5-cholen-3β-ol]",Emission max,rat FABP1 [1]; [4],540.7 ± 0.7 nm
same,Bmax (fluorescence intensity at saturation),rat FABP1 [1]; [5],68.2 ± 7.1 A.U.
same,Kd,rat FABP1 [1]; [6],480 ± 120 nM
same,Emission max,human WT FABP1 T94T; [4],544 nm and 543.9 ± 0.5 ^d nm
same,Bmax (fluorescence intensity at saturation),human WT FABP1 T94T; [5],72.4 ± 7.7 A.U.
same,Kd,human WT FABP1 T94T; [6],1770 ± 430 nM
same,"blue shift of emission maximum, bound versus aqueous buffer",human WT FABP1 T94T; normalized spectra,~21 nm
same,fold higher affinity for NBD-cholesterol than WT,human FABP1 T94A variant,more than 3 fold
same,fold lower Kd than WT FABP1 T94T,human FABP1 T94A variant,3.5 fold
same,maximal fluorescence intensity lower than when bound to WT FABP1 T94T,human FABP1 T94A variant,~40%
same,"shift of maximum emission, T94A variant compared to WT FABP1 T94T",human FABP1 T94A variant,5 nm
same,Emission max,human FABP1 T94A variant; [4],"549 nm and 548.9 ± 1.0 ^d, ^e nm"
same,Bmax (fluorescence intensity at saturation),human FABP1 T94A variant; [5],"43.4 ± 3.3 ^d, ^e A.U."
same,Kd,human FABP1 T94A variant; [6],510 ± 150 nM
CC(C)CCC[C@@H](C)[C@H]1CC[C@H]2[C@@H]3CC=C4C[C@@H](O)CC[C@]4(C)[C@H]3CC[C@]12C [cholesterol],Kd,rat FABP1 [2],600 ± 200 nM
same,TΔS,"rat FABP1 [2]; ITC, 25 °C, pH 8.0",5.98 ± 0.72 kcal/mol
same,"n, binding stoichiometry","rat FABP1 [2]; ITC, 25 °C, pH 8.0",0.9 ± 0.1 mol/mol
same,"ΔG, Gibbs free energy change","rat FABP1 [2]; ITC, 25 °C, pH 8.0",-9.8 ± 0.48 kcal/mol
same,"ΔH, enthalpy change","rat FABP1 [2]; ITC, 25 °C, pH 8.0",-3.59 ± 0.24 kcal/mol
same,Kd,human WT FABP1,1300 ± 400 nM
same,TΔS,"human WT FABP1; ITC, 25 °C, pH 8.0",5.02 ± 0.48 kcal/mol
same,"n, binding stoichiometry","human WT FABP1; ITC, 25 °C, pH 8.0",0.8 ± 0.2 mol/mol
same,"ΔG, Gibbs free energy change","human WT FABP1; ITC, 25 °C, pH 8.0",-9.08 ± 0.72 kcal/mol
same,"ΔH, enthalpy change","human WT FABP1; ITC, 25 °C, pH 8.0",-4.06 ± 0.48 kcal/mol
same,Kd,human T94A variant FABP1,500 ± 100 nM
same,TΔS,"human T94A variant FABP1; ITC, 25 °C, pH 8.0",5.26 ± 0.24 kcal/mol
same,"n, binding stoichiometry","human T94A variant FABP1; ITC, 25 °C, pH 8.0",0.7 ± 0.2 mol/mol
same,"ΔG, Gibbs free energy change","human T94A variant FABP1; ITC, 25 °C, pH 8.0",-10.8 ± 0.72 kcal/mol
same,"ΔH, enthalpy change","human T94A variant FABP1; ITC, 25 °C, pH 8.0",−23 ± 4 ^b kJ/mol
same,fold higher cholesterol-binding affinity than WT FABP1 T94T,human T94A variant FABP1; NBD-cholesterol fluorescence and cholesterol ITC binding assays,3 fold
same,critical micellar concentration,[3],~30 nM
